Experimental findings from ChEMBL document CHEMBL1136016, “Synthesis, biological activity, and molecular modeling investigation of new pyrazolo[4,3-e]-1,2,4-triazolo[1,5-c]pyrimidine derivatives as human A(3) adenosine receptor antagonists” (J Med Chem, 2002) are described below.

pIC50, pKi: −log10 of the molar value.

Experiment [1] addresses T1, Adenosine receptor A2b (Homo sapiens, UniProt P29275).
T1 sequence (P29275 whole entry): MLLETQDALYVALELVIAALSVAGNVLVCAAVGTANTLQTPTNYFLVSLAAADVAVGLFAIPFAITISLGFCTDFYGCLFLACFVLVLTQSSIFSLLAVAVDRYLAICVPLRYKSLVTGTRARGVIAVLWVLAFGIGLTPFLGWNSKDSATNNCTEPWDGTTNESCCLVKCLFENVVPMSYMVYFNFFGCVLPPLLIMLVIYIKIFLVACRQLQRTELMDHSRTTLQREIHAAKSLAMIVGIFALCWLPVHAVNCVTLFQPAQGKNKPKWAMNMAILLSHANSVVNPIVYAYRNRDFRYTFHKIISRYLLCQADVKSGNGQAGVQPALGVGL
In words: Displacement of [3H]DPCPX from human Adenosine A2B receptor expressed in HEK293 cells; range 149-204. The experiment is classed as cell-based. The gist of the method: (§1)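 HEK-293 membranes expressing the human receptor were incubated 60 min at 25 °C. Six to eight test concentrations were used. Nonspecific binding was set with NECA. n = 3-6.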
(Displacement assays read how much labelled ligand stays bound in the presence of the test substance.)

For experiment [2], the target named is T2, Adenosine receptor A1 (Homo sapiens, UniProt P30542).
T2 sequence (P30542 whole entry): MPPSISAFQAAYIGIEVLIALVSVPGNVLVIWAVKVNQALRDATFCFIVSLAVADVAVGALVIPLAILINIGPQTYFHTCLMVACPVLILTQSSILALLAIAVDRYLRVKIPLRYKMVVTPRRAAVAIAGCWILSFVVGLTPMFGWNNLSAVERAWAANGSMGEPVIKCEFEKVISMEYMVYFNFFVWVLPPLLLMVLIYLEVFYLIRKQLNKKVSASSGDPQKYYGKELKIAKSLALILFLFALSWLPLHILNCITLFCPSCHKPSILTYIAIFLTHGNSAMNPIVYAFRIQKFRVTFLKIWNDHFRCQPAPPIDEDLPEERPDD
In words: Displacement of [3H]DPCPX from human Adenosine A1 receptor expressed in CHO cells; range 198-382. In kind it is cell-based. In short, it runs like this:
(§2)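 Human recombinant A1 receptor in CHO cell membranes, resuspended in 50 mM Tris HCl pH 7.4. Displacement run 120 min at 25 °C with 1 nM [3H]DPCPX, 50 µg protein per assay, and at least six to eight test concentrations. Nonspecific binding defined with CHA. Bound and free separated on glass-fiber filters; filter radioactivity counted. n = 3-6.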

The target of experiment [3] is T3, Adenosine receptor A2a (Homo sapiens, UniProt P29274). The experiment is described as follows: Displacement of [3H]SCH-58261 from human Adenosine A2A receptor expressed in HEK293 cells; range 96-133. The experiment is classed as cell-based.
Experiment [4] deals with Adenosine receptors; A2b & A3 (Homo sapiens) (UniProt P29275+P0DMS8). In words: Selectivity ratio (h2B/hA3). In kind it is protein assay.
For experiment [5], the target named is Adenosine receptors; A1 & A3 (Homo sapiens) (UniProt P30542+P0DMS8). In words: Selectivity ratio (hA1/hA3). In kind it is protein assay.
Experiment [6] has as its target T4, Adenosine receptor A3 (Homo sapiens, UniProt P0DMS8).
T4 sequence (P0DMS8 whole entry): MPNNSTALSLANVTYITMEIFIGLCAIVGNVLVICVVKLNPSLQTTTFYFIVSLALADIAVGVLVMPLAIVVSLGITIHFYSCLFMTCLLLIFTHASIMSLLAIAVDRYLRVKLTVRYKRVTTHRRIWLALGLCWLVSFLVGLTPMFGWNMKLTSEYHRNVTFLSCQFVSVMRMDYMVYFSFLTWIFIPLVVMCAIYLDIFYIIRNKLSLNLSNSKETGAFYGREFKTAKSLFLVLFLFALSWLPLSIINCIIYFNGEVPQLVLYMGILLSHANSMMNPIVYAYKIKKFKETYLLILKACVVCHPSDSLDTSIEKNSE
The experiment is described as follows: biochemical.

Experiment [7] has as its target T1, Adenosine receptor A2b. In words: Displacement of [3H]DPCPX from human Adenosine A2B receptor expressed in HEK293 cells; range 124-180. In kind it is cell-based. The gist of the method: as §1
Experiment [8] deals with T2, Adenosine receptor A1. The experiment is described as follows: Displacement of [3H]DPCPX from human Adenosine A1 receptor expressed in CHO cells; range 290-418. In kind it is cell-based. The gist of the method:
as §2

The target in experiment [9] is T4, Adenosine receptor A3. The experiment is described as follows: Displacement of [3H]MRE3008-F20 from human Adenosine A3 receptor expressed in HEK cells; range 0.37-0.56. The experiment is classed as cell-based, HEK293.
Experiment [10] addresses T3, Adenosine receptor A2a. In words: Displacement of [3H]SCH-58261 from human Adenosine A2A receptor expressed in HEK293 cells; range 40-62. The experiment is classed as cell-based.
Experiment [11] concerns the target T2, Adenosine receptor A1. The experiment is described as follows: Displacement of [3H]DPCPX from human Adenosine A1 receptor expressed in CHO cells; range 245-370. In kind it is cell-based.
Experiment [12] addresses T1, Adenosine receptor A2b. In words: Displacement of [3H]DPCPX from human Adenosine A2B receptor expressed in HEK293 cells; range 49-77. The experiment is classed as cell-based. In short, it runs like this: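 Competition binding on membranes of HEK-293 cells carrying recombinant human A2B receptor. Incubation 60 min at 25 °C in 50 mM Tris HCl pH 7.4 with 10 mM MgCl2, 1 mM EDTA, 0.1 mM benzamidine and 2 IU/mL adenosine deaminase. Radioligand 40 nM [3H]DPCPX, at least six to eight test concentrations. NECA defined nonspecific binding. Bound ligand separated on glass-fibre filters and counted; n = 3-6.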

The target of experiment [13] is T4, Adenosine receptor A3. The experiment is described as follows: Displacement of [3H]MRE3008-F20 from human Adenosine A3 receptor expressed in HEK cells; range 0.61-0.83. In kind it is cell-based, HEK293.
Experiment [14] addresses T3, Adenosine receptor A2a. The experiment is described as follows: Displacement of [3H]SCH-58261 from human Adenosine A2A receptor expressed in HEK293 cells; range 103-142. In kind it is cell-based.
Experiment [15] has as its target T2, Adenosine receptor A1. The experiment is described as follows: Displacement of [3H]DPCPX from human Adenosine A1 receptor expressed in CHO cells. In kind it is cell-based. In short, it runs like this:
as §2

The target in experiment [16] is T1, Adenosine receptor A2b. In words: Displacement of [3H]DPCPX from human Adenosine A2B receptor expressed in HEK293 cells. The experiment is classed as cell-based. The gist of the method: (§3)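 Membranes from HEK-293 cells with human recombinant A2B receptor. Incubation 60 min at 25 °C in 50 mM Tris HCl, 10 mM MgCl2, 1 mM EDTA, 0.1 mM benzamidine, pH 7.4, with 2 IU/mL adenosine deaminase and 40 nM [3H]DPCPX. At least six to eight test concentrations. Nonspecific binding defined with NECA. n = 3-6.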

Experiment [17] addresses T4, Adenosine receptor A3. The experiment is described as follows: Displacement of […] from human Adenosine A3 receptor expressed in CHO cells. The experiment is classed as cell-based. In short, it runs like this: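 Membranes from CHO cells stably expressing human A3, in 50 mM Tris HCl, 10 mM MgCl2 (pH 7.4), 50 µg protein per tube, with 1 nM [3H]MRE3008-F20. Six to eight ligand concentrations were run in duplicate, 120 min at 4 °C. Nonspecific binding was taken with 1 µM MRE3008-F20. Bound ligand was collected on GF/B filters and counted; n = 3-6.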

Experiment [18] deals with T4, Adenosine receptor A3. In words: Inhibition of IB-MECA agonist-mediated cAMP production in membranes of CHO cells expressing human Adenosine A3 receptor. The experiment is classed as functional, cell-based. In short, it runs like this: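 Human A3-CHO membranes (in 50 mM Tris HCl, 10 mM MgCl2, 1 mM EDTA, pH 7.4) were preincubated for 10 min at 37 °C with 5 µM GTP, 0.5 mM Ro 20-1724 and 2.0 IU/mL adenosine deaminase. IB-MECA (100 nM) or antagonist was then added with 1 mM ATP and forskolin for 10 min. The reaction was stopped by 2 min boiling. cAMP was measured by [3H]cAMP competitive protein binding using beef adrenal binding protein, 150 min at 4 °C.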
For orientation: cAMP levels reflect the balance of adenylyl cyclase and phosphodiesterase activity.

For experiment [19], the target named is T3, Adenosine receptor A2a. The experiment is described as follows: Displacement of [3H]SCH-58261 from human Adenosine A2A receptor expressed in CHO cells. The experiment is classed as cell-based. The gist of the method:
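Membranes from CHO cells expressing the human receptor (50 µg protein) with [3H]SCH58261 and six to eight competitor concentrations. Incubated 60 min at 25 °C. Nonspecific binding was set with NECA.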

The target in experiment [20] is T2, Adenosine receptor A1. The experiment is described as follows: Displacement of [3H]DPCPX from human Adenosine A1 receptor expressed in CHO cells; range 265-400. The experiment is classed as cell-based. The gist of the method:
as §2

Experiment [21] has as its target T1, Adenosine receptor A2b. In words: Displacement of [3H]DPCPX from human Adenosine A2B receptor expressed in HEK293 cells; range 56-103. The experiment is classed as cell-based. In short, it runs like this:
as §3

Experiment [22] concerns the target T4, Adenosine receptor A3. The experiment is described as follows: Displacement of [3H]MRE3008-F20 from human Adenosine A3 receptor expressed in HEK cells; range 0.24-0.48. The experiment is classed as cell-based, HEK293.
The target of experiment [23] is T3, Adenosine receptor A2a. In words: Displacement of [3H]SCH-58261 from human Adenosine A2A receptor expressed in HEK293 cells; range 123-162. The experiment is classed as cell-based.

The pKi is −log10 of the Ki, conventionally taken in molar units. Broadly, the pIC50 is −log10 of the IC50, conventionally taken in molar units.

T3 sequence (P29274 whole entry): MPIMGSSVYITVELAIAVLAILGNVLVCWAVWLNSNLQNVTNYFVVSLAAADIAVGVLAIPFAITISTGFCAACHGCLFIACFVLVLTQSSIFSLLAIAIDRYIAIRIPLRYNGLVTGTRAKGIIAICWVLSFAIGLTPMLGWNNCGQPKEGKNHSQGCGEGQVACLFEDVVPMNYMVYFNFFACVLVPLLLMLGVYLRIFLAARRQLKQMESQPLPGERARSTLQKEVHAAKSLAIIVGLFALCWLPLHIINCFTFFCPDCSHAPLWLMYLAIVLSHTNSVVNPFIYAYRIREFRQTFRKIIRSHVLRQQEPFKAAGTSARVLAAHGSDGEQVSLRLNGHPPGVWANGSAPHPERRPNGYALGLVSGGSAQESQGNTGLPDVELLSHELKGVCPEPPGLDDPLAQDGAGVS

As to `CCCn1cc2c(nc(NC(=O)Nc3cccc(OC)c3)n3nc(-c4ccco4)nc23)n1`, the pKi on Adenosine receptor A2b [1] is 6.76; on Adenosine receptor A1 [2], 6.56; at Adenosine receptor A2a [3], 6.95; at Adenosine receptor A3 [6], 9.40. Also, the Ratio amounted to 438 in experiment [4] and 688 in [5].

Turning to `CCCn1cc2c(nc(NC(=O)Nc3ccc(Br)cc3)n3nc(-c4ccco4)nc23)n1`, the pKi on Adenosine receptor A2b [7] was 6.82; at Adenosine receptor A1 [8] it was 6.46; at Adenosine receptor A3 [9] it was 9.35; at Adenosine receptor A2a [10], 7.30. For the same compound, the Ratio is 333 in experiment [4] and 778 in [5].

`CCCn1cc2c(nc(NC(=O)Nc3ccccc3Cl)n3nc(-c4ccco4)nc23)n1`: the pKi at Adenosine receptor A1 [11] was 6.52; on Adenosine receptor A2b [12], 7.21; on Adenosine receptor A3 [13], 9.15; on Adenosine receptor A2a [14] it was 6.92. The values for the Ratio in [4] and in experiment [5] were 86 and 423, respectively.

As for `Cn1cc2c(nc(NC(=O)Cc3ccccc3)n3nc(-c4ccco4)nc23)n1`, the pKi is 6.15 on Adenosine receptor A1 [15], 6.78 at Adenosine receptor A2b [16], 9.09 at Adenosine receptor A3 [17] and 6.37 on Adenosine receptor A2a [19]. Moreover, the pIC50 at Adenosine receptor A3 [18] was 8.19. Moreover, the results for the Ratio in experiment [4] and in experiment [5] were 204 and 867, respectively.

Consider `CCCn1cc2c(nc(NC(=O)Nc3ccc(Cl)cc3)n3nc(-c4ccco4)nc23)n1`, for which the pKi on Adenosine receptor A1 [20] is 6.49; on Adenosine receptor A2b [21], 7.12; at Adenosine receptor A3 [22], 9.47; on Adenosine receptor A2a [23] it was 6.85. Moreover, the Ratio in [4] was determined as 224; in experiment [5] it was 956.
